For 1 molecule, IC50, inhibition and Activity results are on record in ChEMBL document CHEMBL4433211, “Discovery of the First-in-Class GSK-3β/HDAC Dual Inhibitor as Disease-Modifying Agent To Combat Alzheimer's Disease” (ACS Med Chem Lett, 2019).

The target in data set [1] is Glycogen synthase kinase-3 beta (Homo sapiens, UniProt P49841). Nature of the data set: Inhibition of human recombinant GSK3beta using GSM as substrate incubated for 30 mins by luminescence based assay.
For data set [2], the target named is T1, Protein deacetylase HDAC6 (Homo sapiens) (UniProt Q9UBN7).
T1 sequence (whole entry): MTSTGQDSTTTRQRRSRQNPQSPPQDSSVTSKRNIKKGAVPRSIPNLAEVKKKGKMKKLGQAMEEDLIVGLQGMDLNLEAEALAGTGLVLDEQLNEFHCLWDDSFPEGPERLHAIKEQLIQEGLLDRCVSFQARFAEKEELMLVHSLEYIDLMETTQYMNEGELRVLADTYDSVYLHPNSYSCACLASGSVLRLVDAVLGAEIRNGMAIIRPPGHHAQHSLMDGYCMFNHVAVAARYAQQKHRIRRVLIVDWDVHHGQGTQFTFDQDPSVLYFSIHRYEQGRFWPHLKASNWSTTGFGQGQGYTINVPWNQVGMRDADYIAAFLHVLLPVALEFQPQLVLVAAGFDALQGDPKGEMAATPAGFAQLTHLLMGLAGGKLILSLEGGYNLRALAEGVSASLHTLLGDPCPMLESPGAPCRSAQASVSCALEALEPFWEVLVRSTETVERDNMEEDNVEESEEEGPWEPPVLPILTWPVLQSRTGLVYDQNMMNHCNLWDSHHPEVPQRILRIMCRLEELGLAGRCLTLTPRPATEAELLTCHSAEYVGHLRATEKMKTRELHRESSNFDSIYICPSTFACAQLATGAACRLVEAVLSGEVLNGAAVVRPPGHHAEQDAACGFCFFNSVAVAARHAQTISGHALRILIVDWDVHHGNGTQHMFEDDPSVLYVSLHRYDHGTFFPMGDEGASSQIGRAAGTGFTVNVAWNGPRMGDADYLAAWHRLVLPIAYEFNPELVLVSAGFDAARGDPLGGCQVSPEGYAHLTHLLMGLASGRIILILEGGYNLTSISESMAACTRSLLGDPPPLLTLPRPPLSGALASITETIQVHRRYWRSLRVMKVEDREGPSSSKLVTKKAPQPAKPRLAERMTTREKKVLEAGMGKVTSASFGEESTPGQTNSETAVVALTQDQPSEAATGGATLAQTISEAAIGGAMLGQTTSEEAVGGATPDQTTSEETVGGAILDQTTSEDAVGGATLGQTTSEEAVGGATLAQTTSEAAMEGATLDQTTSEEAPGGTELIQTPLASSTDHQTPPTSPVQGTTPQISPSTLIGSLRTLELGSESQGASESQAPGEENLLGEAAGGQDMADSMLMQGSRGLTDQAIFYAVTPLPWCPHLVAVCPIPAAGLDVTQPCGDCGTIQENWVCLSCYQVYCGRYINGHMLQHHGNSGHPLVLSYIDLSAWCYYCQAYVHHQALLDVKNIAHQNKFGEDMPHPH
As to the kind of experiment: Inhibition of HDAC6 in human SH-SY5Y cells assessed as increase in acetylation of alpha-tubulin incubated for 30 hrs by Western blot analysis. In kind it is cell-based. Summed up: (§1)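 Human neuroblastoma SH-SY5Y cells treated 30 h at 0.1, 1.0 and 5.0 μM; cell lysates probed by Western blot for acetylated α-tubulin (HDAC6 cellular marker) and histone H3 acetylated at lysines 9/14 (H3K9K14ac).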

Data set [3] has as its target T2, Histone deacetylase (Homo sapiens) (UniProt Q13547+O15379+Q9UBN7+Q92769+Q9UQL6+Q8WUI4+Q9BY41+Q96DB2+P56524+Q9UKV0+Q969S8). As to the kind of experiment: Inhibition of HDAC in human SH-SY5Y cells assessed as increase in acetylation of histone 3 at lysines 9/14 at 0.1 to 5 uM incubated for 30 hrs by Western blot analysis. Format: cell-based. Summed up:
as §1

The test system of data set [4] is SH-SY5Y. Nature of the data set: Neuroprotective activity against H2O2-induced cell death in human SH-SY5Y cells at 0.1 uM incubated for 24 hrs by MTS assay. Format: functional, cell-based. In short, it runs like this:
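SH-SY5Y cells challenged 24 h with H2O2 (25 and 50 μM) in presence of compounds (0.1–10 μM), alone or as a two-compound combination; viability by MTS assay as % of control.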

The subject of data set [5] is SH-SY5Y. As to the kind of experiment: Induction of neurogenesis in human SH-SY5Y cells assessed as upregulation of MAP-2 mRNA at 10 uM incubated for 24 hrs by RT-PCR analysis. Format: functional, cell-based. Summed up:
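SH-SY5Y cells treated 24 h (10 μM, or 1 μM for one parent compound; retinoic acid positive control); GAP43, N-myc and MAP-2 mRNA measured by RT-PCR, expressed as fold of control.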

A further data set has as its system Microglia. As to the kind of experiment: Immunomodulatory activity in LPS treated Wistar rat primary microglial cells assessed as decrease in MRC1 expression level at 5 to 50 uM incubated for 24 hrs by western blot analysis. In kind it is functional, cell-based. Summed up: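 Primary microglial cells treated 24 h with LPS in presence or absence of test compound; NOS2, MRC1 and TREM2 protein assessed by Western blot, normalized to GAPDH.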

The nature of data set [6]: Toxicity in zebra fish embryo assessed as lethality at < 100 uM dosed at 5 hpf and measured after 44 to 48 hpf by microscopic based assay. The following applies: zebrafish, in vivo. Format: organism-based, Danio rerio. Summed up: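 Wild-type zebrafish embryos exposed to the compound at concentrations below 100 μM, including 25, 50 and 75 μM. Control embryos were kept in 2% DMSO vehicle. Embryos were scored for lethality, and their morphology, including tail and eye formation, was inspected by imaging.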

Data set [7] can be described thus: Toxicity in zebra fish embryo assessed as stunted tail at 50 to 75 uM uM dosed at 5 hpf and measured after 44 to 48 hpf by microscopic based assay. The conditions noted are these: zebrafish, in vivo. In kind it is organism-based, Danio rerio.
The nature of data set [8]: Toxicity in zebra fish embryo assessed as malformation of eye at 75 uM uM dosed at 5 hpf and measured after 44 to 48 hpf by microscopic based assay. Format: organism-based, Danio rerio. The following applies: zebrafish, in vivo.
A short description of data set [9]: Toxicity in zebra fish embryo assessed as development perturbation at 75 uM dosed at 5 hpf and measured after 44 to 48 hpf by microscopic based assay. The following applies: zebrafish, in vivo. In kind it is organism-based, Danio rerio.
The target in data set [10] is T2, Histone deacetylase (Homo sapiens). As to the kind of experiment: Inhibition of HDAC in human SH-SY5Y cells assessed as increase in acetylation of histone 3 at lysines 9/14 at 5 uM incubated for 30 hrs by Western blot analysis. In kind it is cell-based. Summed up:
as §1

Calls of active or inactive are those of the source. The calls are words filed in the database; no cut-off is given here.

Chain of Glycogen synthase kinase-3 beta (P49841 whole entry): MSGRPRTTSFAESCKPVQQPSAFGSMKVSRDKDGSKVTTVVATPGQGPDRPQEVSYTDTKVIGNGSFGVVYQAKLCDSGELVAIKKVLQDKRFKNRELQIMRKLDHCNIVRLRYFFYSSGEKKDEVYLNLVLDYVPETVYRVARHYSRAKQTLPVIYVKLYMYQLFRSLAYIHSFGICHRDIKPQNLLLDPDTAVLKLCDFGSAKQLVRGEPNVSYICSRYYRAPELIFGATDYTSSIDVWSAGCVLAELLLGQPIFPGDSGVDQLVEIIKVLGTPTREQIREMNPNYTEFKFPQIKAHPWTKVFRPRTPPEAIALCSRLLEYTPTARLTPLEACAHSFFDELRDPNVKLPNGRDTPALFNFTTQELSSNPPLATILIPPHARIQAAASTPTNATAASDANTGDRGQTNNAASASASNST

Regarding `O=C(CCCCCNC(=S)Nc1ccc2c(c1)C(=O)NC2=O)NO`, the IC50 in [1] is 2.69 µM. In data set [2], the inhibition entry is “Dose-dependent effect”. Moreover, the inhibition entry in [3] and in [10] was “inactive” each time. The outcome in the data set with SH-SY5Y [4], in the data set on SH-SY5Y [5] and in the data set with Microglia was Active. Also, the Activity result is reported as “Non-Toxic” in [6], “Toxic” in data set [7], “Toxic” in data set [8] and “Toxic” in data set [9].
